# Bioassay records as filed in PubChem BioAssay.
# hiPSC survival = enhancers of single-cell hiPSC survival, primary screen, ATPlite luminescence; 100% = ROCK inhibitor wells, 0% = DMSO; survival enhancement, % at 20 µM; 0.044% of 360,000 active; in the data active = survival enhancement above about 18%;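 also: cells exposed to compounds for 16 hours before the ATP read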
# CHOP UPR activ = activators of apoptotic CHOP UPR arm, primary screen, cell-based, CHO-CHOP luciferase reporter, luminescence, uHTS. UPR activation; percent of tunicamycin response over DMSO baseline. activation, % at 10 µM. 0.34% of 330,000 active;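 active = at 10 µM dose, activation of 40% or more, normalized to positive control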;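 also: 100% = tunicamycin at 10 µg/mL and 0% = DMSO alone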
#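 measured by = luciferase luminescence | assay system = CHO-CHOP cells, stable luciferase reporter of PERK-eIF2a-CHOP signalling | amount = 500 reporter cells seeded per well | timing = 6 h compound exposure at 37 °C after overnight seeding | controls = positive tunicamycin 10 µg/mL, negative DMSO alone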
# Cardio protect = cardioprotection against H2O2-induced cell death, primary screen, uHTS, H9c2 cells, ATPLite luminescence | H9c2 cardiomyocytes, H2O2 injury protection, 2 h | protection from H2O2 cell death, % at 20 µM | 0.63% of 360,000 active | AID 588492, 2011;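 active = compounds giving at least 50% protection of heart cells from peroxide-induced death in the single-dose screen, raw or plate-pattern-corrected value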;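 also: 0% = DMSO wells with peroxide and 100% = DMSO wells without peroxide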
# CHOP inh = inhibitors of CHOP promoter induction, primary screen, cell-based, unfolded protein response, luciferase reporter; CHO-K1 CHOP-promoter luciferase, tunicamycin-induced, 15-18 h; inhibition, % at 10 µM; 3.8% of 220,000 active;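 active = compounds that reduced the stress-induced luciferase reporter signal by more than about 70% of percent inhibition, limit read from the data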;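 also: 0% = tunicamycin plus vehicle and 100% = wells without tunicamycin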
# XBP1 UPR activ = activators of adaptive XBP1 UPR arm, primary screen, cell-based, CHO-XBP1 luciferase reporter, luminescence, uHTS; IRE1-XBP1 UPR activation; percent of tunicamycin response, DMSO as zero; activation, % at 20 µM; 0.33% of 330,000 active; AID 463104, 2010;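 active = versus positive control, 20 µM dose yields 30% or more activation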;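 also: 100% = tunicamycin at 10 µg/mL and 0% = DMSO only wells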
#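 Material: CHO-XBP1 cells stably carrying IRE1-XBP1-driven luciferase reporter / Amount: 1000 cells per well / Compound: 20 µM, 1% DMSO / Times: 6 h treatment, 37 °C / Detection: luciferase luminescence / Measure: % activation of reporter signal versus tunicamycin and DMSO controls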
# Starred values were filed as active, the others as inactive; · = no result shown. The entries come from a sample that favours hits as a whole.
SMILES,hiPSC survival,CHOP UPR activ,Cardio protect,CHOP inh,XBP1 UPR activ
O=C(c1ccccc1F)N1CCN(c2cccc(C(F)(F)F)c2)CC1,-0.8,0.5,-3.5,73.7*,-1.0
O=C(CSc1nnc2ccccn12)Nc1cccc(-c2nc3ccccc3s2)c1,1.7,1.9,-5.5,93.2*,1.9
CC(C)C[C@H](NC(=O)c1nc[nH]c1C(=O)N1CCc2ccccc2C1)C(=O)OCc1ccccc1,8.2,-1.4,-5.3,91.9*,-4.8
CC1Cc2ccccc2N1c1ncnc(N)c1[N+](=O)[O-] (stereo not given),-0.8,-4.1,-11.8,71.9*,-6.2
O=C(Nc1ccncc1)Nc1cccc(Cl)c1Cl,0.2,1.5,-13.7,·,4.7
Cc1ccc(NCc2ccc(O)c3ncccc23)cc1,-0.6,1.7,81.8*,26.2,8.5
CC1(C)CC(=O)C=C(c2ccc(COC(=O)C(c3ccccc3)c3ccccc3)cc2)C1=O,-1.7,·,-12.5,·,·
Cn1c(C(=O)N2CCN(c3cccc(C(F)(F)F)c3)CC2)cc2sccc21,-1.6,0.4,-12.0,72.4*,-0.9
Cc1ccccc1-c1nc2cc(Cl)ccc2o1,-1.7,1.8,-16.9,36.8,4.9
COC(=O)C1=C(CSc2nc3ccccc3o2)NC(=O)NC1c1cc(C)ccc1C (stereo not given),-1.1,-1.3,-11.2,80.1*,-3.9
O=C(CSc1cccc[n+]1[O-])Nc1ccccc1C(F)(F)F,1.0,1.0,-2.7,·,-0.7
CCCc1cc2c(cc1N(C)S(=O)(=O)c1ccccc1)OCO2,1.0,·,-10.9,·,·
O=C(C[C@H]1C/C=C\CC[C@H](Cc2ccc(F)cc2)C(=O)O[C@@H](c2ccccc2)CNC1=O)N[C@H](CO)Cc1ccccc1,1.5,1.3,50.7*,·,14.3
O=C(CCc1ccccc1)NC(c1cccs1)c1cc(Cl)c2cccnc2c1O (stereo not given),-1.8,·,47.5,89.4*,·
CC(C)(C)c1nnc(NC(=O)c2cc(-c3ccccc3)nc3ccccc23)s1,7.2,2.5,-1.1,74.0*,-1.9
Cc1ccc(-c2n[nH]c(=O)c3ccccc23)cc1N,4.0,0.4,67.6*,14.5,3.5
Cc1ccc(NCc2ccc(O)c3ncccc23)cc1C,-1.4,2.2,62.6*,24.0,5.5
O=C1OC(CC(=O)N(Cc2nnc(-c3ccc(Cl)cc3)o2)C2CC2)c2ccccc21 (stereo not given),-0.5,-0.3,0.8,·,-4.7
Cc1ccc(C(=O)O/N=C(\N)c2ccc(Br)cc2)cc1,-2.3,3.8,-15.9,71.7*,-3.0
O=C1NC[C@H](CCCCN2C[C@H](Cc3ccc(O)cc3)N(CCc3ccccc3)C(=O)C2=O)N(CCc2ccc(O)cc2)C1=O,1.5,·,·,·,·
Cc1cc(C)c(C)c(S(=O)(=O)Nc2cccc(S(=O)(=O)Nc3ccccc3C(=O)O)c2)c1C,-2.6,-1.9,6.4,·,-2.7
Cc1cc(Cl)c(S(=O)(=O)N2CCSCC2)cc1OCC(=O)NC1CCCCC1,2.1,-1.4,-2.2,68.8,-1.9
CCCC(=O)OC1CCS(=O)(=O)c2sccc21 (stereo not given),0.3,-0.6,2.5,-13.0,-0.1
N#Cc1ccccc1S(=O)(=O)N1CCN(C(=O)c2cc(=O)[nH]c3ccccc23)CC1,0.5,1.7,25.7,·,1.7
O=C(CCn1nc(-c2ccccc2)ccc1=O)N1CCN(c2ccccc2)CC1,-0.4,-1.4,2.3,·,-1.5
SMILES,hiPSC survival,CHOP UPR activ,Cardio protect,CHOP inh,XBP1 UPR activ
C=CCNc1sc(C(=O)c2ccc(C)cc2)c(N)c1C#N,0.2,1.3,-5.2,1.2,5.7
CCOc1ccc(C(C)=O)cc1CN1c2ccc(S(N)(=O)=O)cc2CC1C (stereo not given),-0.4,-0.7,0.1,·,-1.8
CNS(=O)(=O)c1ccc2nc(NC(=O)/C=C/c3ccco3)sc2c1,0.2,1.4,64.4*,-3.6,3.9
O=C1CN(c2nc(-c3ccccc3)c3ccccc3n2)c2ccccc2N1,-1.5,1.6,-5.2,77.5*,-0.3
COc1ccccc1/C=C\C(=O)NCC(=O)N/N=C/c1cccc(OC)c1O,1.2,0.4,72.4*,·,-3.5
COc1cc(NC(=O)N2CCNC2=O)cc(C(=O)Nc2cccc(C(F)(F)F)c2)c1,-2.0,2.1,11.0,74.5*,8.4
O=C(Nc1cc(Cl)ccc1-n1cncn1)c1ccc([N+](=O)[O-])o1,-0.5,2.5,9.6,·,0.9
COC(=O)c1c(-c2cc(OC)c(OC)c(OC)c2)c2ccc(OCc3ccccn3)cc2c(=O)n1-c1ccc(N)cc1,·,·,·,-9.7,·
CC(C)(C)c1ccc(C2C(C#N)=C(N)Oc3n[nH]c(-c4cccnc4)c32)cc1 (stereo not given),-0.6,0.7,-8.0,76.1*,-1.8
c1ccc(CCNc2ncnc3ccccc23)cc1,-3.2,3.1,-8.7,61.0,-1.4
Cc1ccc(C)c(N2CCN(C(=O)c3ccc(NS(=O)(=O)c4c(C)noc4C)cc3)CC2)c1,0.5,-1.1,0.2,71.8*,-2.8
N#C/C(=C\c1cccc([N+](=O)[O-])c1)C(=O)NCc1ccc(Cl)cc1,0.5,·,-27.2,91.9*,·
CN(C)Cc1csc(NC(=O)Nc2ccccc2Oc2ccccc2)n1,-0.4,·,16.9,·,·
CC(=O)Nc1ccccc1/C=C/c1ccc2c(C)ccc(O)c2n1,-1.2,2.6,17.9,-18.8,1.9
CCOc1ccc(CCn2c(-c3ccco3)nc3ccccc3c2=O)cc1OCC,-1.0,2.1,103.5*,9.6,5.7
O=C(O)C1(C(=O)O)CCC2(CCCCC2)CC1,-2.1,·,3.9,·,·
CC(C)(C)C(=O)N1CCN(c2ncnc3scc(-c4ccccc4)c23)CC1,0.0,-0.9,1.5,·,-4.3
Cc1ccc2nc(-c3ccc(N)cc3)sc2c1,-0.6,-6.2,-15.8,78.1*,-5.4
CN(C)c1ccc(N2CN=C3SCC(=O)N3C2)cc1,-1.1,1.0,-0.2,-44.6,-2.1
O=C(NCc1ccccn1)[C@@H]1CCCN1C(=O)[C@@H]1CCCN1C(=O)c1cccc2ccccc12,0.8,·,·,·,·
CN(C(=O)c1ccccc1)c1nc2ccccc2s1,-3.1,-2.5,-19.8,72.2*,-10.2
Cc1ccn2cc(-c3cccc(NC(=O)C(C)C)c3)nc2c1,-2.1,5.5,-8.2,-7.0,2.3
O=C(COc1ccc(Cl)cc1)NCCSCc1ccccc1Cl,-1.3,-0.2,-7.9,20.5,-1.4
CC(=O)c1ccc(N(C(=O)Cc2c[nH]c3ccccc23)C(C(=O)NC2CCCCC2)c2cccs2)cc1 (stereo not given),0.9,0.0,2.9,-3.0,0.2
CCOC(=O)c1c(C)nc2sc3c(=O)n(-c4ccc(C(C)=O)cc4)cnc3c2c1-c1ccc(OC)cc1,-0.9,-2.9,68.3*,7.6,15.2
CC(C)c1cccc(C(C)C)c1NC(=O)c1ccc(OCC(=O)NCc2ccccc2)cc1,·,0.2,·,94.3*,1.8
COC(=O)c1ccc(-n2c(C)cc(C(=O)CSc3cccc[n+]3[O-])c2C)cc1,0.2,1.9,0.6,13.7,-1.5
Cc1ccc(-c2nc3ccccc3[nH]2)cc1NC(=O)c1ccc2c(c1)OCO2,1.8,3.3,23.4,8.8,7.2
